High-throughput results (PubChem)
TLR4 MyD88 comp – TLR4-MyD88 interaction inhibition in cells. HeLa CL3-4 TLR4/MyD88 BLA complementation, FRET ratio. AID 861. O00206+Q99836. actives 0.18% (n = 200,000). inhibition, % at 8.4 µM; in the data active = inhibition above about 25%;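 note: 0% = vehicle and 100% = reference inhibitor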
Target sequence (O00206 whole entry, looked up): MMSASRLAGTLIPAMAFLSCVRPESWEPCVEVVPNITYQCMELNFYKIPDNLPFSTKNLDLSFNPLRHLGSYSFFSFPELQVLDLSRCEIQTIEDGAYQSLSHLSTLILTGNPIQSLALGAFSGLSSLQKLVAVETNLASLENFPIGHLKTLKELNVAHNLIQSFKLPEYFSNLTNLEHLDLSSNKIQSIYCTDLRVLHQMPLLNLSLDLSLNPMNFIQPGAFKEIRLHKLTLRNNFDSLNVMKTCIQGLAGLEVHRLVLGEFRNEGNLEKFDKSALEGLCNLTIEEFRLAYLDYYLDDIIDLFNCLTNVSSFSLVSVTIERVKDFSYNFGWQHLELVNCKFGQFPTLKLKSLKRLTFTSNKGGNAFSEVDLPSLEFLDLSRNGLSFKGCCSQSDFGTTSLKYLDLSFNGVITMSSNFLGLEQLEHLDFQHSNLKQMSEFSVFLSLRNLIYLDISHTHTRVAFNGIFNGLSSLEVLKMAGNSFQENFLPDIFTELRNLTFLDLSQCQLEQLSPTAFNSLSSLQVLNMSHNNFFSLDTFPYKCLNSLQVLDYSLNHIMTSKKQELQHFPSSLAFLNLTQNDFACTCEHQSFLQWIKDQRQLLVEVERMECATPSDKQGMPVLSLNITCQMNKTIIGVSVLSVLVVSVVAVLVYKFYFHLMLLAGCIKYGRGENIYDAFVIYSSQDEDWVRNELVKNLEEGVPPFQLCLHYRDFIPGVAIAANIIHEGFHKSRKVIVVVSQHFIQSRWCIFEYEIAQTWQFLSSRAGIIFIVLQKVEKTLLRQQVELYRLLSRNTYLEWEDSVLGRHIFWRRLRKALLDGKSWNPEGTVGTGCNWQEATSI
Target sequence (Q99836 whole entry, looked up): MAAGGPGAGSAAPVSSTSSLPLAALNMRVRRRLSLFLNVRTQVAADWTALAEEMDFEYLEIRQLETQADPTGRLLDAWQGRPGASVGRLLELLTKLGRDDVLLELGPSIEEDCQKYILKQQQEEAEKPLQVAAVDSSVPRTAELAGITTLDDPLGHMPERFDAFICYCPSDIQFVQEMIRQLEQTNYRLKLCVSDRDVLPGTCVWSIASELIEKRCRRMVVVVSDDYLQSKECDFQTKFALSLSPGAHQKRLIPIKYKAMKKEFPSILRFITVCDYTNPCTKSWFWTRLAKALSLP
CHOP inhibitor – CHOP inhibition in unfolded protein response | CHO-K1 CHOP-promoter luciferase, tunicamycin-induced, 15-18 h | inhibition, % at 10 µM | actives 3.8% (n = 220,000);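 active = compounds that reduced the stress-induced luciferase reporter signal by more than about 70% of percent inhibition, limit read from the data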;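 note: 0% = tunicamycin plus vehicle and 100% = wells without tunicamycin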
CHOP UPR activ – apoptotic UPR (CHOP) activation. AID 449763. actives 0.34% (n = 330,000). activation, % at 10 µM. CHO-CHOP luciferase reporter, luminescence; percent of tunicamycin response over DMSO baseline;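 active = at 10 µM dose, activation of 40% or more, normalized to positive control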;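 note: 100% = tunicamycin at 10 µg/mL and 0% = DMSO alone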
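System: CHO CHOP reporter cells. Amount: 500 cells per well. Buffer or medium: F12 medium, 10% FBS. Compound dosing: one dose, 10 µM in 0.5% DMSO. Incubation: 6 h compound exposure at 37 °C after overnight seeding. Technique: Steady-Glo luciferase luminescence. Benchmarks: tunicamycin and DMSO controls.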
XBP1 UPR activ – activators of adaptive arm of unfolded protein response (XBP1); CHO-XBP1 luciferase reporter, IRE1-XBP1 UPR activation, luminescence; percent of tunicamycin response, DMSO as zero; activation, % at 20 µM; actives 0.33% (n = 330,000);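 active = versus positive control, 20 µM dose yields 30% or more activation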;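 note: 100% = tunicamycin at 10 µg/mL and 0% = DMSO only wells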
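Material: CHO cell line with stable XBP1 luciferase reporter; schedule: 16-18 h cell attachment at 37 °C, then 6 h compound exposure; signal: glow luminescence from Steady-Glo reagent; medium: serum-containing F12 medium, 10% FBS; benchmarks: tunicamycin 10 µg/mL and vehicle-only wells; read-out: percent activation relative to tunicamycin reference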
TLR9-MyD88 block – TLR9-MyD88 interaction inhibition; AID 504734; CHO BLA complementation TLR9-MyD88, CCF4 FRET ratio; actives 0.21% (n = 340,000); inhibition, % at 4.98 µM;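 active = inhibition above the mean over all tested compounds plus 3 SD, cut at about 21% in these data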;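 note: 0% = DMSO only wells and 100% = clavulanate BLA inhibitor control wells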
NOD2-RIPK2 inh – blocks binding of human NOD2 to RIPK2 | actives 0.38% (n = 360,000) | AID 624267 | CHO BLA complementation NOD2-RIPK2, CCF4 ratio | inhibition, % at 4.98 µM | O43353; in the data active = inhibition above about 21%;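 note: 0% = vehicle only and 100% = reference blocker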
The depositor's hits bear a star. This excerpt belongs to a sample that is enriched for hits.

Results for O=C(Cc1ccc(Cl)cc1Cl)Nc1ccc(OC(F)F)c(Cl)c1 ?
TLR4 MyD88 comp: -12; CHOP inhibitor: 95*; CHOP UPR activ: 2; XBP1 UPR activ: -2; TLR9-MyD88 block: 0; NOD2-RIPK2 inh: 6

Results for COc1ccc(N2C(=O)CSC23CCCCC3)cc1 ?
TLR4 MyD88 comp: 0; CHOP inhibitor: 7; CHOP UPR activ: -2; XBP1 UPR activ: -1; TLR9-MyD88 block: -1; NOD2-RIPK2 inh: -9

What do the screens show for `COc1ccc(CN(C)CC(=O)Nc2sc3c(c2C#N)CCC3)c(OC)c1`?
TLR4 MyD88 comp: 4; CHOP inhibitor: -4; CHOP UPR activ: -2; XBP1 UPR activ: -2; TLR9-MyD88 block: -11; NOD2-RIPK2 inh: -7

Results for Cc1ccc2nc(Cl)c(/C=N/NC(=O)[C@H]3C[C@@H]3c3ccccc3)cc2c1 ?
TLR4 MyD88 comp: 2; CHOP inhibitor: 74*; CHOP UPR activ: 1; XBP1 UPR activ: 3; TLR9-MyD88 block: 2; NOD2-RIPK2 inh: -12

What do the screens show for `O=C(Nc1cccc(F)c1)N1CCN(C(=O)c2ccco2)CC1`?
CHOP UPR activ: -1; XBP1 UPR activ: -7; TLR9-MyD88 block: -8; NOD2-RIPK2 inh: -14

How did CCc1ccc(S(=O)(=O)NCc2cn3c(C)csc3n2)s1 do in these assays?
TLR4 MyD88 comp: -3; CHOP inhibitor: 90*; CHOP UPR activ: 0; XBP1 UPR activ: -1; TLR9-MyD88 block: -2; NOD2-RIPK2 inh: -1

What do the screens show for `CCOc1ccccc1C(=O)Nc1nncs1`?
TLR4 MyD88 comp: -1; CHOP inhibitor: 19; CHOP UPR activ: -1; XBP1 UPR activ: 1; TLR9-MyD88 block: -5; NOD2-RIPK2 inh: 3

How did CCOC(=O)C1CCN(S(=O)(=O)c2ccc3[nH]c(=O)oc3c2)CC1 do in these assays?
TLR4 MyD88 comp: 0; CHOP inhibitor: 78*; CHOP UPR activ: -1; XBP1 UPR activ: 3; TLR9-MyD88 block: 5; NOD2-RIPK2 inh: -5

Results for CSCC[C@H](CO)NC(=O)[C@H]1O[C@@H](n2cnc3c(N)ncnc32)[C@H](O)[C@@H]1O ?
NOD2-RIPK2 inh: -3

Results for O=c1ccc2ccc(O)cc2o1 ?
TLR9-MyD88 block: -1; NOD2-RIPK2 inh: -7

What do the screens show for `CCOC(=O)/C(=N\Nc1ccccc1Cl)N1CC(C)OC(C)C1` (stereo not given)?
CHOP inhibitor: 70*; CHOP UPR activ: -1; XBP1 UPR activ: -1; TLR9-MyD88 block: 3; NOD2-RIPK2 inh: -13

How did Cc1ccccc1Cn1c(=N)n(CC(=O)c2ccc([N+](=O)[O-])cc2)c2ccccc21 do in these assays?
TLR4 MyD88 comp: 4; CHOP inhibitor: 84*; TLR9-MyD88 block: 0; NOD2-RIPK2 inh: 0

How did CCOc1cc(/C=C2\CN(C)C/C(=C\c3ccc(O)c(OCC)c3)C2=O)ccc1O do in these assays?
CHOP UPR activ: 44*; XBP1 UPR activ: -4; TLR9-MyD88 block: -1; NOD2-RIPK2 inh: 7

Results for O=C(Nc1ccccc1Cl)c1cc(C2CCCN(C(=O)c3cccc(O)c3)C2)on1 (stereo not given) ?
NOD2-RIPK2 inh: -2

Results for CCSc1nnc(NC(=O)C2CCN(S(=O)(=O)c3ccccc3C(F)(F)F)CC2)s1 ?
TLR4 MyD88 comp: 10; CHOP inhibitor: 50; CHOP UPR activ: 6; XBP1 UPR activ: -2; TLR9-MyD88 block: -10; NOD2-RIPK2 inh: -9

What do the screens show for `Cc1c(NC(=O)c2cccc(NC(=O)Cc3ccccc3F)c2)c(=O)n(-c2ccccc2)n1C`?
CHOP UPR activ: 0; XBP1 UPR activ: -5; TLR9-MyD88 block: 0; NOD2-RIPK2 inh: 5

Results for CC(C)CCNC(=O)C1(C)CCN1Cc1ccc(-c2ccccn2)cc1 (stereo not given) ?
NOD2-RIPK2 inh: -3

Results for Cc1ccc([C@H]2C[C@H](n3cc(-c4ccc(F)cc4)nn3)[C@@H](O)CN2CC2CCCCC2)cc1 ?
TLR9-MyD88 block: -6; NOD2-RIPK2 inh: 0

What do the screens show for `CCc1cccc2c(C(=O)COC(=O)c3ccc([N+](=O)[O-])s3)c[nH]c12`?
TLR4 MyD88 comp: 4; CHOP inhibitor: 73*; CHOP UPR activ: 0; XBP1 UPR activ: 5; TLR9-MyD88 block: -10; NOD2-RIPK2 inh: -6

What do the screens show for `O=C1NN=C(c2ccc(Br)cc2)CC1c1ccc(Cl)cc1` (stereo not given)?
TLR4 MyD88 comp: 9; CHOP inhibitor: 91*; CHOP UPR activ: 1; XBP1 UPR activ: 0; TLR9-MyD88 block: -7; NOD2-RIPK2 inh: -7

Results for CCOC(=O)c1sc2nccc(N(C)C)c2c1N=CNOCc1c(F)cccc1Cl ?
TLR4 MyD88 comp: 0; CHOP inhibitor: -2; CHOP UPR activ: -1; XBP1 UPR activ: -1; TLR9-MyD88 block: -3; NOD2-RIPK2 inh: -6

What do the screens show for `COCC(=O)N/N=C(\C)CC(=O)Nc1ccccc1C(N)=O`?
TLR4 MyD88 comp: 5; CHOP inhibitor: -14; CHOP UPR activ: 1; XBP1 UPR activ: -3; TLR9-MyD88 block: 6; NOD2-RIPK2 inh: 23*

What do the screens show for `C[C@H](CO)N1C[C@H](C)[C@H](CN(C)Cc2cccc(C(F)(F)F)c2)OCc2ccccc2-c2c(n(C)c3ccccc23)C1=O`?
TLR9-MyD88 block: 10; NOD2-RIPK2 inh: -3

How did Cc1ccc(C(=O)CC(=O)COc2ccc(Cl)cc2)cc1 do in these assays?
TLR4 MyD88 comp: 14; CHOP inhibitor: 93*; CHOP UPR activ: 0; XBP1 UPR activ: -2; TLR9-MyD88 block: -4; NOD2-RIPK2 inh: -7

Results for O=C(CSc1nnnn1-c1cccc2ccccc12)Nc1ccc(N2CCOCC2)c(Cl)c1 ?
TLR4 MyD88 comp: -5; CHOP inhibitor: 71*; CHOP UPR activ: -3; XBP1 UPR activ: 1; TLR9-MyD88 block: -3; NOD2-RIPK2 inh: -14

How did CC(C)OCCCNc1nc2c(cnn2C)c(=O)[nH]1 do in these assays?
TLR9-MyD88 block: -1; NOD2-RIPK2 inh: 8

What do the screens show for `CCc1ccc(C(=O)CSc2nc3ccccc3c(=O)[nH]2)cc1`?
TLR4 MyD88 comp: 8; CHOP inhibitor: 95*; CHOP UPR activ: -2; XBP1 UPR activ: -3; TLR9-MyD88 block: -5; NOD2-RIPK2 inh: 4

What do the screens show for `CCOc1ccc(N2C(=O)CC(SC(=NC)Nc3ccc4c(c3)OCO4)C2=O)cc1` (stereo not given)?
TLR4 MyD88 comp: 0; CHOP inhibitor: 73*; CHOP UPR activ: -4; XBP1 UPR activ: -2; TLR9-MyD88 block: -5; NOD2-RIPK2 inh: 5

Results for O=C(COc1cccc(Br)c1)N/N=C/C(=O)c1ccccc1 ?
TLR4 MyD88 comp: -2; CHOP inhibitor: 80*; CHOP UPR activ: 0; XBP1 UPR activ: -1; TLR9-MyD88 block: -5; NOD2-RIPK2 inh: -1
